pEC50: −log10 of the molar value.
Columns and labels:
Format in all cases: cell-based
Nitric oxide synthase 1 [1] = target: T1, Nitric oxide synthase 1 (Homo sapiens, UniProt P29475); assay: Inhibition of human nNOS expressed in HEK293 cells assessed as inhibition ionomycin-induced nitric oxide production at 100 uM incubated for 24 hrs measured after 18 hrs of ionomycin challenge by 2,3-diaminonaphthalene assay
Procedure, shortened: (§1)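 Transiently transfected cells plated at 5e5 cells/ml; compounds added immediately by pin transfer. Incubated 24 h with compound, then activated by ionophore (0.8 µM final). Fluorescence (ex 360/em 425 nm) read after raising pH with NaOH (0.12 N final). Values are mean of three experiments with SD. At 100 µM, <50% inhibition is reported as >100.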

[2] = target: T2, Nitric oxide synthase 3 (Homo sapiens) (UniProt P29474); assay: Inhibition of human eNOS expressed in HEK293 cells assessed as inhibition A23187-induced nitric oxide production at 100 uM incubated for 24 hrs measured after 18 hrs of A23187 challenge by 2,3-diaminonaphthalene assay; procedure, shortened: as §1
T2 sequence (whole entry): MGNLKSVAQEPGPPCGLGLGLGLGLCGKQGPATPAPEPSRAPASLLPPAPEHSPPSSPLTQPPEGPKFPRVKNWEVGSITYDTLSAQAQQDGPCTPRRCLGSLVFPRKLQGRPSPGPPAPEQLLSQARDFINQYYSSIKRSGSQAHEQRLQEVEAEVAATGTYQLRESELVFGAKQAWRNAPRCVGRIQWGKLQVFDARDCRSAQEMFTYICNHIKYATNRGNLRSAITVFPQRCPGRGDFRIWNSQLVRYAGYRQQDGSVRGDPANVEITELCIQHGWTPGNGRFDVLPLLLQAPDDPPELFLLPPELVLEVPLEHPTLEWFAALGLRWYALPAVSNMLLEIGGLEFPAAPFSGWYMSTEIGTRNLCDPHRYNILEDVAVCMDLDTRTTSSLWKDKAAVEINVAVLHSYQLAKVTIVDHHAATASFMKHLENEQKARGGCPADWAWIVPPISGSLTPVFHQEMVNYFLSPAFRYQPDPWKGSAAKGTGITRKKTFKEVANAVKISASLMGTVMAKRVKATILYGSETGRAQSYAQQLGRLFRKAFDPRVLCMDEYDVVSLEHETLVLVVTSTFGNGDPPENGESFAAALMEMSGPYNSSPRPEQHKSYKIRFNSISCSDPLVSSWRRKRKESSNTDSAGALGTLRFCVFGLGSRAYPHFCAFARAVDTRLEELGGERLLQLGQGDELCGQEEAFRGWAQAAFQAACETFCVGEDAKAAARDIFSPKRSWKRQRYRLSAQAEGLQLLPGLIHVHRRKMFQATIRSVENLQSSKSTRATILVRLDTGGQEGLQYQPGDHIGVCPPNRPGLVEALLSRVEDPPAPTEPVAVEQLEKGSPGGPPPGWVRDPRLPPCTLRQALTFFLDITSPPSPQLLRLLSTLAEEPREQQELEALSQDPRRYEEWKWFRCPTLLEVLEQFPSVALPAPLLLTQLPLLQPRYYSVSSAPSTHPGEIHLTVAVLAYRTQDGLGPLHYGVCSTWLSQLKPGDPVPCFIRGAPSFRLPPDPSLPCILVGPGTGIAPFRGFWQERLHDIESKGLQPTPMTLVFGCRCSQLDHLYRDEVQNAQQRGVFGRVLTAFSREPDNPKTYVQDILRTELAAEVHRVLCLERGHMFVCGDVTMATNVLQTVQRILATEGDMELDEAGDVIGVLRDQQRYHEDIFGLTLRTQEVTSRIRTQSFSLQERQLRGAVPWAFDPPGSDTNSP

Nitric oxide synthase 1 [3] = target: T1, Nitric oxide synthase 1; assay: Inhibition of human nNOS expressed in HEK293 cells assessed as inhibition ionomycin-induced nitric oxide production incubated for 24 hrs measured after 18 hrs of ionomycin challenge by 2,3-diaminonaphthalene assay; procedure, shortened: as §1
[4] = target: T3, Nitric oxide synthase, inducible (Homo sapiens, UniProt P35228); assay: Inhibition of human iNOS expressed in human HEK293 cells assessed as nitrite accumulation after 18 hrs by 2,3-diaminonapthalene assay
Procedure, shortened: as §1, with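 “18” for “24”, “for nitrite accumulation.” for “with compound, then activated by ionophore (0.8 µM final).”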

Nitric oxide synthase 3 = target: T4, Nitric oxide synthase 3 (Homo sapiens, UniProt P29474); assay: Inhibition of human eNOS expressed in HEK293 cells assessed as inhibition A23187-induced nitric oxide production incubated for 24 hrs measured after 18 hrs of A23187 challenge by 2,3-diaminonaphthalene assay; procedure, shortened: as §1
T4 sequence (P29474 whole entry): T2 sequence (whole entry)

[5] = target: T3, Nitric oxide synthase, inducible; assay: Inhibition of human iNOS expressed in human HEK293 cells assessed as nitrite accumulation at 100 uM after 18 hrs by 2,3-diaminonapthalene assay
Procedure, shortened: as §1, with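 “18” for “24”, “for nitrite accumulation.” for “with compound, then activated by ionophore (0.8 µM final).”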

T3 sequence (P35228 whole entry): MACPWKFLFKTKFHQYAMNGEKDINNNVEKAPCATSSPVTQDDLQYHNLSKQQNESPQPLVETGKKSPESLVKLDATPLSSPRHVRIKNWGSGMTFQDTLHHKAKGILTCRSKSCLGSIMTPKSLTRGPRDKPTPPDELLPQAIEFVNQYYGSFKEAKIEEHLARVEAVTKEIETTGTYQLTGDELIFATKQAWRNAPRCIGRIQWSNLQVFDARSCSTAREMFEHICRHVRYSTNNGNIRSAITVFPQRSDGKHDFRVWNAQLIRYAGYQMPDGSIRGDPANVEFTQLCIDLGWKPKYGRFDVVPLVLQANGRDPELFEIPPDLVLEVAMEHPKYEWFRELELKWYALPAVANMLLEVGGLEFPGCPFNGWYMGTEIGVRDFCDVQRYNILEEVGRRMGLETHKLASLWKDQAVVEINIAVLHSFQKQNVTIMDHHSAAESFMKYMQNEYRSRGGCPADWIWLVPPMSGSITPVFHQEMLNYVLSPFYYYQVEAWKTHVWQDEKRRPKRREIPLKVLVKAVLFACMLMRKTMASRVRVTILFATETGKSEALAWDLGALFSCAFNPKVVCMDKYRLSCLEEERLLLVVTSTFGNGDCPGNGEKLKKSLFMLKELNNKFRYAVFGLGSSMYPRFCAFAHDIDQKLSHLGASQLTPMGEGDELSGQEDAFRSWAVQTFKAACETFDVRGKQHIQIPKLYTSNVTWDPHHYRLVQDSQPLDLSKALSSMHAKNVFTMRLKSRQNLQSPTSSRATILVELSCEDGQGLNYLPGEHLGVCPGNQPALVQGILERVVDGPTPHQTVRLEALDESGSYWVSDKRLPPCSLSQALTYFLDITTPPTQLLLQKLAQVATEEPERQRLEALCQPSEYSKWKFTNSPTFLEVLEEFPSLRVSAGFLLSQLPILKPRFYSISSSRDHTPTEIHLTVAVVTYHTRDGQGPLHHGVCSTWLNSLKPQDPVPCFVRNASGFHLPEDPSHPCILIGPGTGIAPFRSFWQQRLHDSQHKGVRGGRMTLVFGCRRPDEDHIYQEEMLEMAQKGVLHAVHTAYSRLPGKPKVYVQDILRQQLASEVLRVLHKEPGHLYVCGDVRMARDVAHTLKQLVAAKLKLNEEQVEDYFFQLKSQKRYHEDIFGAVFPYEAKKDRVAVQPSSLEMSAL
T1 sequence (P29475 whole entry): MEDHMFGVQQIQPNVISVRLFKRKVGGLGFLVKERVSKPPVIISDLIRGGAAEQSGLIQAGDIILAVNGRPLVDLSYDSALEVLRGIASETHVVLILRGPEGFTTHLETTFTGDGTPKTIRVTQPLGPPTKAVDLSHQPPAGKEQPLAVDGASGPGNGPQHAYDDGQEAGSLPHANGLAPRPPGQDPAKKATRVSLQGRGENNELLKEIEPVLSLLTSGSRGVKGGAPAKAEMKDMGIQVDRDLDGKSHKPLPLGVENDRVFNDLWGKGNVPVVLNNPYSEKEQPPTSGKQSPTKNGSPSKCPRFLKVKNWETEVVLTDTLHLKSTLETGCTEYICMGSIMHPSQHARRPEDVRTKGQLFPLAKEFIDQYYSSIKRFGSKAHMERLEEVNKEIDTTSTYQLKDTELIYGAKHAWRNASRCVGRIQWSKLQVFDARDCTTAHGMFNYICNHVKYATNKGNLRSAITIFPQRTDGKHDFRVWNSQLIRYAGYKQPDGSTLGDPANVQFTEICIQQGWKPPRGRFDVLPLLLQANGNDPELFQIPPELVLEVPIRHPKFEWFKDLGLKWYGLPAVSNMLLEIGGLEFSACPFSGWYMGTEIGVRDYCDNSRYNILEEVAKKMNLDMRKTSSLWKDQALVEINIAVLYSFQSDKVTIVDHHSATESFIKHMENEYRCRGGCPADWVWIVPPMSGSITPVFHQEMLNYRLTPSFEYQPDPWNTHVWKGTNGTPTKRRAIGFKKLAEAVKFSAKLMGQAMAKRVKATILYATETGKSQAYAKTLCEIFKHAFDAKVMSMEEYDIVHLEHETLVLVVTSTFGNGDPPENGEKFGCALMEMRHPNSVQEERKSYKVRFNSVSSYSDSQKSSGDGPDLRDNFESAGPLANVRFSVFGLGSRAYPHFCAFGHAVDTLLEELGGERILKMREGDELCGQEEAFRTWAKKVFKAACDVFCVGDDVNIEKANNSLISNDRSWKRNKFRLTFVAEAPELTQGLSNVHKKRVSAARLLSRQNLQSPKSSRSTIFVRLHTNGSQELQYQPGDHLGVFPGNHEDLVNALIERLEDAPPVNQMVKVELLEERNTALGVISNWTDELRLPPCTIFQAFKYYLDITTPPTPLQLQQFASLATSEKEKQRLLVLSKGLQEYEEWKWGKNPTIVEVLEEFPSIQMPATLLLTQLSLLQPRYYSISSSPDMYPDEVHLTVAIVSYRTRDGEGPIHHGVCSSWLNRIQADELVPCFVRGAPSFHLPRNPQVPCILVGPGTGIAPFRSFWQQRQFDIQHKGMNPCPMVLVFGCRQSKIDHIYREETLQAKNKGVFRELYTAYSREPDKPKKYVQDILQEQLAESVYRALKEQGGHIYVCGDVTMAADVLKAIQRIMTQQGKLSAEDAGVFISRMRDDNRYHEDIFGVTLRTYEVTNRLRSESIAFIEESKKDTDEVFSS

Compound | inhibition (Nitric oxide synthase 1 [1]) [%] | inhibition [2] [%] | pEC50 (Nitric oxide synthase 1 [3]) | pEC50 [4] | pEC50 (Nitric oxide synthase 3) | inhibition [5] [%]
Cc1cc(CNC(=O)NCCc2ccc3c(c2)OCO3)nc(-n2ccnc2)n1 | < 50 | < 50 | < 4.00 | 7.85 | < 4.00 | 
CN(CCCNCCc1ccc2c(c1)OCO2)c1nc(-n2ccnc2)ns1 |  | < 50 | 4.33 | 6.64 | < 4.00 | 
Cc1cc(CNC(=O)CNCc2ccc3c(c2)OCO3)nc(-n2ccnc2)n1 | < 50 | < 50 | < 4.00 | 6.53 | < 4.00 | 
c1cn(-c2nsc(N(CCCNCc3ccc4c(c3)OCO4)C3CC3)n2)cn1 |  | < 50 | 4.44 | 7.25 | < 4.00 | 
Cc1cc(C(C)NCCOCc2ccc3c(c2)OCO3)nc(-n2ccnc2)n1 (centres undefined) | < 50 | < 50 | < 4.00 | 6.54 | < 4.00 | 
Cc1cc(CCCCNCc2ccc3c(c2)OCO3)nc(-n2ccnc2)n1 | < 50 | < 50 | < 4.00 | 7.70 | < 4.00 | 
Cc1cc(C(=O)NCCN(C)Cc2ccc3c(c2)OCO3)nc(-n2ccnc2)n1 | < 50 | < 50 | < 4.00 | < 4.00 | < 4.00 | < 50
COc1ccc(CNCCCN(C)c2nc(-n3ccnc3)ns2)cc1 | < 50 | < 50 | < 4.00 | 6.44 | < 4.00 | 
CN(CCCNCc1ccc2c(c1)OC(F)(F)O2)c1nc(-n2ccnc2)ns1 | < 50 | < 50 | < 4.00 | 5.05 | < 4.00 | 
Cn1cnc(CN(CCCNCc2ccc3c(c2)OCO3)c2nc(-n3ccnc3)ns2)c1 |  | < 50 | 4.74 | 7.15 | < 4.00 | 
c1cn(-c2nsc(N(CCCNCc3ccc4c(c3)OCO4)Cc3nnn[nH]3)n2)cn1 | < 50 | < 50 | < 4.00 | 5.40 | < 4.00 | 
CN(C)C(=O)CN(CCCNCc1ccc2c(c1)OCO2)c1nc(-n2ccnc2)ns1 | < 50 | < 50 | < 4.00 | 7.10 | < 4.00 | 
COc1ccc(CNCCCN(C)c2nc(-n3ccnc3)ns2)cc1OC | < 50 | < 50 | < 4.00 | 6.12 | < 4.00 | 
CN(CCCNCc1ccc2c(c1)OCCO2)c1nc(-n2ccnc2)ns1 |  | < 50 | 4.62 | 7.32 | < 4.00 | 
CN(CCCNCc1ccncc1)c1nc(-n2ccnc2)ns1 | < 50 | < 50 | < 4.00 | < 4.00 | < 4.00 | < 50
CN(CCCNCc1ccc2[nH]ccc2c1)c1nc(-n2ccnc2)ns1 | < 50 | < 50 | < 4.00 | < 4.00 | < 4.00 | < 50
Cc1cc(-c2cccn2CCN(C)Cc2ccc3c(c2)OCO3)nc(-n2ccnc2)n1 | < 50 | < 50 | < 4.00 | 5.74 | < 4.00 | 
O=C(O)CN(CCCNCc1ccc2c(c1)OCO2)c1nc(-n2ccnc2)ns1 | < 50 | < 50 | < 4.00 | < 4.00 | < 4.00 | < 50
CN(CCCNC(=O)c1ccc2c(c1)OCO2)c1nc(-n2ccnc2)ns1 | < 50 | < 50 | < 4.00 | 5.20 | < 4.00 | 
CN(CCCNCc1ccc(F)c(F)c1)c1nc(-n2ccnc2)ns1 | < 50 | < 50 | < 4.00 | < 4.00 | < 4.00 | < 50

The next compounds have a higher pEC50 (Nitric oxide synthase 1 [3]) than those just listed; values first:

inhibition (Nitric oxide synthase 1 [1]) [%] | inhibition [2] [%] | pEC50 (Nitric oxide synthase 1 [3]) | pEC50 [4] | pEC50 (Nitric oxide synthase 3) | inhibition [5] [%] | Compound
 | < 50 | 4.96 | 7.38 | < 4.00 |  | Oc1ccc(CN(CCCNCc2ccc3c(c2)OCO3)c2nc(-n3ccnc3)ns2)cc1
 | < 50 | 5.57 | 8.05 | < 4.00 |  | Cc1cc(C2CCCN2C(=O)NCCc2ccc3c(c2)OCO3)nc(-n2ccnc2)n1 (centres undefined)
 | < 50 | 5.41 | 8.40 | < 4.00 |  | Cc1cc(C2CCCN2CCN(C)Cc2ccc3c(c2)OCO3)nc(-n2ccnc2)n1 (centres undefined)
 | < 50 | 5.10 | 7.05 | < 4.00 |  | c1cn(-c2nsc(N(CCCNCc3ccc4c(c3)OCO4)Cc3ccc4occc4c3)n2)cn1
 | < 50 | 5.02 | 7.44 | < 4.00 |  | Cc1cc(C2CCCN2CC(=O)NCc2ccc3c(c2)OCO3)nc(-n2ccnc2)n1 (centres undefined)
 | < 50 | 6.32 | 8.30 | < 4.00 |  | c1cncc(CN(CCCNCc2ccc3c(c2)OCO3)c2nc(-n3ccnc3)ns2)c1
 | < 50 | 5.68 | 7.85 | < 4.00 |  | c1coc(CN(CCCNCc2ccc3c(c2)OCO3)c2nc(-n3ccnc3)ns2)c1
 | < 50 | 5.14 | 7.23 | < 4.00 |  | CNC(=O)CN(CCCNCc1ccc2c(c1)OCO2)c1nc(-n2ccnc2)ns1
 | < 50 | 5.12 | 7.47 | < 4.00 |  | CCOC(=O)CN(CCCNCc1ccc2c(c1)OCO2)c1nc(-n2ccnc2)ns1
 | < 50 | 5.14 | 7.92 | < 4.00 |  | N#CCN(CCCNCc1ccc2c(c1)OCO2)c1nc(-n2ccnc2)ns1
 | < 50 | 6.51 | 8.22 | < 4.00 |  | c1cn(-c2nsc(N(CCCNCc3ccc4c(c3)OCO4)Cc3nccs3)n2)cn1
 | < 50 | 5.17 | 6.79 | < 4.00 |  | CN(C)c1ccc(CN(CCCNCc2ccc3c(c2)OCO3)c2nc(-n3ccnc3)ns2)cc1
 | < 50 | 5.64 | 8.05 | < 4.00 |  | CCCN(CCCNCc1ccc2c(c1)OCO2)c1nc(-n2ccnc2)ns1
 | < 50 | 6.16 | 8.05 | < 4.00 |  | c1csc(CN(CCCNCc2ccc3c(c2)OCO3)c2nc(-n3ccnc3)ns2)c1
 | < 50 | 5.22 | 7.54 | < 4.00 |  | Cc1cc(C(C)NCCN(C)Cc2ccc3c(c2)OCO3)nc(-n2ccnc2)n1 (centres undefined)
 | < 50 | 4.96 | 7.09 | < 4.00 |  | NC(=O)CN(CCCNCc1ccc2c(c1)OCO2)c1nc(-n2ccnc2)ns1
 | < 50 | 5.18 | 7.52 | < 4.00 |  | Cc1cc(C2CCCN2C(=O)CNCc2ccc3c(c2)OCO3)nc(-n2ccnc2)n1 (centres undefined)

From ChEMBL document CHEMBL1909611, “Identification and SAR of selective inducible nitric oxide synthase (iNOS) dimerization inhibitors” (Bioorg Med Chem Lett, 2011)
